Screening results as filed in PubChem.
Hits are enriched below; roughly 3.5% of the tested compounds scored in any of these assays.
MrgX1 PAM: positive allosteric modulators of MrgX1, primary screen, HEK293 cells, Fluo-4 calcium flux | Mas-related G-protein coupled receptor member X1 (Homo sapiens), Q96LB2 | FDSS; stronger effect = higher value | B-score at 10 µM | 0.63% of 310,000 active | AID 588675, 2011;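 active = plate-corrected calcium response at least 3 library SD above typical, normal starting fluorescence, not activating the receptor alone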;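 note: compound read alongside a low EC10 to EC30 dose of BAM8-22 agonist; peak minus trough fluorescence over baseline measured at the second addition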
Target sequence (Q96LB2 whole entry, looked up): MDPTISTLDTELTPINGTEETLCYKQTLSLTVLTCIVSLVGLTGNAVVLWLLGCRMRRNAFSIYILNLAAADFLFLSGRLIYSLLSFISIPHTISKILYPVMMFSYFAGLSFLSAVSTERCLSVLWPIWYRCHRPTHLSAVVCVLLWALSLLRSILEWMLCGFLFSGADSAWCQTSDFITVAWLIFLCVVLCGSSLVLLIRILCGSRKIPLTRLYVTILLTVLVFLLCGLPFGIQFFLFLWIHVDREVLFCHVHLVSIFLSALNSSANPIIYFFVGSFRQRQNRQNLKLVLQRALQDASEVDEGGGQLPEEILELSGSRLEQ
MrgX1 antag: antagonists of human MrgX1 receptor, primary screen, HEK293 cells, Fluo-4 calcium flux; Mas-related G-protein coupled receptor member X1 (Homo sapiens), Q96LB2; BAM8-22 antagonism; stronger effect = lower value; B-score at 10 µM; 1.3% of 310,000 active; AID 588676, 2011;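 active = calcium-response B-score plate-corrected more than 3 library SD below zero, starting fluorescence within 5 deviations, no agonist response on first addition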;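 note: peak minus trough fluorescence over baseline after final BAM8-22 challenge near maximal dose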
MrgX1 ag: agonists of human MrgX1 receptor, primary screen, HEK293 cells, Fluo-4 calcium flux. Mas-related G-protein coupled receptor member X1 (Homo sapiens), Q96LB2. Fluo-4 calcium fluorescence, agonist mode; stronger effect = higher value. AID 588627, 2011. B-score at 10 µM. 0.44% of 310,000 active;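 active = calcium response B-score plate-corrected fluorescence ratio at least 3 library SD, with starting fluorescence B-score inside 5 SD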
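Assay system: MrgX1-expressing HEK293 cells / Amount: fifteen thousand cells per well / Doses: test compound in the initial addition of three / Timing: cells plated overnight, dye loaded 0.5 h 37 °C, 0.5 h room temperature / Technique: kinetic calcium dye fluorescence, Fluo-4 NW / Control set: positive and negative controls per plate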
RGS4 inh: RGS4 inhibitors, primary screen, cell-based, HEK293 M3R inducible RGS4, calcium flux | Regulator of G-protein signaling 4 (Homo sapiens), P49798 | Fluo-4 calcium flux; stronger effect = higher value; triggered by carbachol at its EC20 | B-score at 10 µM | 0.45% of 310,000 active;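 active = B-score, a plate-corrected calcium signal, over three deviations above library mean, with baseline fluorescence within five deviations of library mean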;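 note: RGS4 expression induced by doxycycline in cells with stable M3 receptor; B-score is computed from the integrated fluorescence ratio over baseline after carbachol; higher B-score means a larger calcium signal and so more RGS4 inhibition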
Target sequence (P49798 whole entry, looked up): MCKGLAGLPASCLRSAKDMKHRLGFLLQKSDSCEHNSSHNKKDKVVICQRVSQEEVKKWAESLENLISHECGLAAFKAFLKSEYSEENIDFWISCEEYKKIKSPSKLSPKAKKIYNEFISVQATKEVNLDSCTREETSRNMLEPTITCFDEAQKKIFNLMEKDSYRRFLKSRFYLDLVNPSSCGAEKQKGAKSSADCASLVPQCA
RGS4 act: RGS4 potentiators or activators, primary screen, cell-based, HEK293 M3R inducible RGS4, calcium flux. 0.92% of 310,000 active. carbachol calcium flux Fluo4; stronger effect = lower value. B-score at 10 µM;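 active = B-score of the integrated calcium signal more than 4 SD below the library mean, with starting fluorescence not abnormally high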;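 note: negative B-score means reduced calcium response which marks RGS4 activation or potentiation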
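test system = M3R-expressing HEK293 line, RGS4 induced by doxycycline | probe or stimulus = carbachol at ECmax as muscarinic agonist stimulus | timing = dye loading 30 min 37 °C, buffer rest 30 min RT | signal = calcium dye Fluo4 fluorescence | evaluation = B score from integrated fluorescence ratio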
RGS4 activ val: reduced carbachol calcium response, RGS4-induced M3R cells, confirmation, RGS4 activator project, cell-based, HEK293 M3R/RGS4 inducible, calcium flux, duplicate; shares compounds with RGS4 act; 89% of 1,100 active; inhibition, % at 10 µM; AID 602282, 2012; carbachol calcium flux Fluo4;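 active = inhibition above 3 SD of the buffer control wells, cut at about 41% in these data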;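 note: signal is the integrated peak-minus-minimum Fluo4 fluorescence over baseline ratio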
RGS4 act ctr: counter-screen for RGS4 activators: effect in non-induced cells. inhibition, % at 10 µM. shares compounds with RGS4 act. AID 602283. 82% of 1,100 active. HEK293 M3R non-induced RGS4, Fluo4 calcium flux; after carbachol challenge at its EC90;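 active = inhibition exceeding 3 SD of buffer-only control wells, cut at about 26% in these data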;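 note: percent drop in integrated peak-minus-baseline over baseline Fluo4 ratio after carbachol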
Hits are given with their value; i = inactive; nt = not tested or not shown.

SMILES | MrgX1 PAM | MrgX1 antag | MrgX1 ag | RGS4 inh | RGS4 act | RGS4 activ val | RGS4 act ctr
CCC(=O)NC(=S)Nc1ccccc1C(=O)NC1CCCCC1 | i | i | i | i | i | nt | nt
Cc1cccc(-c2cc(C(=O)Nc3cccnc3)c3ccccc3n2)c1 | i | i | i | i | -9.49 | 56.0 | i
CCOC(=O)c1cc2sccc2n1CCCN1C(=O)c2ccccc2C1=O | i | i | i | i | -7.9 | 73 | 84
c1csc(CCNc2ncnc3sc4c(c23)CCC4)c1 | i | i | i | i | i | nt | nt
COc1ccc2cc(C(=O)N3CCC(Cc4ccccc4)CC3)[nH]c2c1 | i | i | i | i | -7.9 | i | i
Cc1ccc(S(=O)(=O)Nc2cccc(C(=O)NCC(c3ccco3)N(C)C)c2)cc1F (configuration not stated) | i | i | i | i | -8.2 | 66 | 84
CCNc1c(C(=O)O)ccc2c1C(=O)c1ccccc1C2=O | i | i | i | i | i | nt | nt
COc1cccc(C2C3CN(C)CC=C3C(C#N)=C(N)C2(C#N)C#N)c1OC (configuration not stated) | i | i | i | i | -8 | 54 | 46
Cc1sc2cc3c(c(C(=O)c4ccccc4)[n+]2c1C)-c1cccc2cccc-3c12 | i | i | i | i | -14 | 92 | 91
Cc1ccc(S(=O)(=O)N2CCCC(c3nnc4n3-c3ccccc3SC4)C2)cc1 (configuration not stated) | i | i | i | i | i | nt | nt
CCOC(=O)C1=C(C)OC(N)=C(C#N)C1c1cc2c(cc1Br)OCO2 (configuration not stated) | i | i | i | i | -8.7 | 90 | 65
O=C(COc1cccc(-n2cnnn2)c1)Nc1ccc([N+](=O)[O-])cc1 | i | i | i | i | i | nt | nt
Cc1ccc(-c2csc(NC(=O)c3cc([N+](=O)[O-])ccc3N3CCOCC3)n2)cc1 | i | i | i | i | i | nt | nt
COC(=O)c1ccccc1NC(=O)C1CC=CCC1C(=O)O (configuration not stated) | i | i | i | i | i | nt | nt
c1ccc(Oc2cc(-n3cncn3)ncn2)cc1 | i | i | i | i | i | nt | nt
CCOC(=O)C(C)/C(C)=N\Nc1ccc([N+](=O)[O-])cc1[N+](=O)[O-] (configuration not stated) | i | i | i | i | i | nt | nt
O=C(NN1C(=O)/C(=C/c2ccc(O)cc2)SC1=S)c1cccc(O)c1 | i | i | i | i | i | nt | nt
CCOC(=O)c1nnn(-c2nonc2-n2cccc2)c1CN1CCC(C)CC1 | i | i | i | i | -8.02 | 71.5 | i
Cc1oc2c(c(=O)c1C)C(=O)CC(c1ccccc1)C2 (configuration not stated) | i | i | i | i | i | nt | nt
CC1CCN(C2CCN(S(=O)(=O)c3ccc(F)cc3)CC2)CC1 | i | i | i | i | i | nt | nt
CCCc1cc(=O)oc2cc(C)cc(OC(C)C(=O)N[C@@H](Cc3c[nH]c4ccccc34)C(=O)O)c12 (some centres not stated) | i | i | i | i | -14.1 | i | i
O=C(O)/C=C/C(=O)NCc1cn(-c2ccccc2)nc1-c1cccc(Br)c1 | i | i | i | i | i | nt | nt
COc1cccc(C(=O)Nc2sc3c(c2C#N)CCN(C(C)=O)C3)c1 | i | i | i | i | i | nt | nt
O=C(NC1CC2CCCC(C1)N2Cc1ccccc1)C1CCCCC1 (configuration not stated) | i | i | i | i | -9.9 | 60 | i
CC(=O)Nc1c2c3c(cccc3n(C)c1=O)C(=O)c1ccccc1-2 | i | i | i | i | -8.62 | 53.0 | i
SMILES | MrgX1 PAM | MrgX1 antag | MrgX1 ag | RGS4 inh | RGS4 act | RGS4 activ val | RGS4 act ctr
Cc1ccc(NC(=O)c2cc(-c3cccs3)nc3ccccc23)nc1 | i | i | i | i | -7.9 | 78 | i
Cc1ccc(C(=O)NC2(O)C(=O)c3ccccc3C2=O)cc1C | i | i | i | i | i | nt | nt
COc1cc(C)nn1-c1ccc(Cl)cc1 | i | i | i | i | i | nt | nt
CCOC(=O)N1CCC(NC(=O)c2cnn3c(C(F)(F)F)cc(-c4cccc(OC)c4)nc23)CC1 | i | i | i | i | -8.38 | i | i
CCOC(=O)c1ccc(Nc2cc(C)nc(-c3ccccc3O)n2)cc1 | i | i | i | i | -8.26 | 89.5 | 65.8
COc1cccc(NC(=S)NC(=O)/C=C/c2ccc(F)cc2)c1 | i | i | i | i | i | nt | nt
COCc1nnc(NC(=O)c2ccc(S(=O)(=O)N(C)Cc3ccccc3)cc2)o1 | i | i | i | i | i | nt | nt
Nc1nc(-c2ccco2)nc(N2CCCCC2)n1 | i | i | i | i | i | nt | nt
C=CCn1c(C)cc(-c2csc(NC(=O)CCc3nc4ccccc4c(=O)[nH]3)n2)c1C | i | i | i | i | -8.45 | 68.5 | i
CC(/C=N/n1c(-c2n[nH]c3c2CCC3)n[nH]c1=S)=C\c1ccco1 | i | i | i | i | -9 | 93 | 90
CCCCN(CC)CCNC(=O)c1cc2c(-c3ccc(Cl)cc3)nn(C)c2s1 | i | i | i | i | -8.9 | 72 | 57
CCC(CC)C(=O)Nc1cc(NC(=O)C(CC)CC)cc(C(=O)O)c1 | i | i | i | i | i | nt | nt
O=C(Nc1cccc(S(=O)(=O)N2CCCC2)c1)c1ccc2c(=O)n3c(nc2c1)CCCCC3 | i | i | i | i | i | nt | nt
Cc1ccc(S(=O)(=O)N/N=C/c2cccs2)cc1 | i | i | i | i | i | nt | nt
CCOC(=O)c1[nH]c(C)c(C(=O)OCC(=O)N2CCCCC2C)c1C (configuration not stated) | i | i | i | i | i | nt | nt
COCc1nc2ccccc2n1CCCOc1ccccc1 | i | i | i | i | i | nt | nt
N=C1c2ccccc2CN1c1ccc(S(=O)(=O)N2CCCCC2)cc1 | i | i | i | i | -8.8 | 75 | 36
CCOC(=O)c1cc(C)nc(N2CCCCC2)c1C#N | i | i | i | i | -11.3 | i | i
CCc1cc(=O)oc2cc(C)c(CN3CCCC(C)C3)c(O)c12 (configuration not stated) | i | i | i | i | i | nt | nt
